Experimental findings from ChEMBL document CHEMBL2346537, “Phenylimino-2H-chromen-3-carboxamide derivatives as novel small molecule inhibitors of β-secretase (BACE1)” (Bioorg Med Chem, 2013) are described below.

Series [1] can be described thus: Cytotoxicity against mouse Neuro2a cells expressing APP Swedish mutant assessed as cell viability at 5 uM after 24 hrs by MTT assay relative to control. It counts as cell-based, N2a. To be noted: read-out: Activity. The method in brief: (§1)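 N2a-APPswe cells seeded at 2 × 10⁵ cells/ml (8 × 10⁴/well), grown overnight at 37 °C, then dosed as in the Aβ assay (DMSO diluted in medium, final DMSO under 0.5%). MTT 0.5 mg/ml added for 4 h at 37 °C, formazan dissolved in DMSO, read at 570 nm with 655 nm background. Viability given as percent of untreated control. Average of 3–4 experiments ± SEM.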
A general note: Tetrazolium assays rely on reduction of a dye to a coloured formazan, in cell work by metabolically active cells.

Series [2] is described as follows: Cytotoxicity against mouse Neuro2a cells expressing APP Swedish mutant assessed as cell viability at 10 uM after 24 hrs by MTT assay relative to control. It counts as cell-based, N2a. The conditions noted are these: read-out: Activity. The method in brief: as §1
Series [3] deals with Beta-secretase 1 (Homo sapiens, UniProt P56817). In words: Inhibition of BACE1 (unknown origin) expressed in baculovirus expression system using Rh-EVNLDAEFK-Quencher as substrate after 90 mins by FRET assay.
Sequence of Beta-secretase 1 (P56817 whole entry): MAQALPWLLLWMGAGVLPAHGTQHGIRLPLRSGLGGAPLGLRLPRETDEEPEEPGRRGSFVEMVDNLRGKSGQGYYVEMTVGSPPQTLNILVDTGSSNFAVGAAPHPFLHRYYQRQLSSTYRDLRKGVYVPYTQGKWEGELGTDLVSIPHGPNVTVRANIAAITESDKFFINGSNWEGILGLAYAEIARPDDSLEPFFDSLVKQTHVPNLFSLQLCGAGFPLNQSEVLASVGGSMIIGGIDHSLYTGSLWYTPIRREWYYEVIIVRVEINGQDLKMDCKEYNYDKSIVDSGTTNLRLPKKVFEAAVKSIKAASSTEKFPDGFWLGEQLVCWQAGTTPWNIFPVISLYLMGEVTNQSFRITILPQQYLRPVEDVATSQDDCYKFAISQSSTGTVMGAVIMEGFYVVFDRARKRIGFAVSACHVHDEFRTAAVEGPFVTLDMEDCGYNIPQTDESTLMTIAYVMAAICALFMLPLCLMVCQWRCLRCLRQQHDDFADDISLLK
In series [4] the target is Beta-secretase 1 (Mus musculus) (UniProt P56818). In words: Inhibition of BACE1 in mouse Neuro2a cells expressing APP Swedish mutant assessed as inhibition of amyloid beta (1 to 40) production at 5 uM after 24 hrs by sandwich ELISA relative to control. It counts as cell-based. The method in brief: (§2)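 N2a-APPswe cells seeded at 2 × 10⁵ cells/ml and incubated overnight at 37 °C. Medium replaced, compound in growth medium added (DMSO under 0.5%), incubated 24 h. Conditioned medium collected with 0.1 mM PMSF. Human Aβ1–40 measured by colorimetric sandwich ELISA at 450 nm. Percent inhibition relative to untreated cells, 2–3 experiments ± SEM.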
Sequence of Beta-secretase 1 (Mus musculus) (P56818 whole entry): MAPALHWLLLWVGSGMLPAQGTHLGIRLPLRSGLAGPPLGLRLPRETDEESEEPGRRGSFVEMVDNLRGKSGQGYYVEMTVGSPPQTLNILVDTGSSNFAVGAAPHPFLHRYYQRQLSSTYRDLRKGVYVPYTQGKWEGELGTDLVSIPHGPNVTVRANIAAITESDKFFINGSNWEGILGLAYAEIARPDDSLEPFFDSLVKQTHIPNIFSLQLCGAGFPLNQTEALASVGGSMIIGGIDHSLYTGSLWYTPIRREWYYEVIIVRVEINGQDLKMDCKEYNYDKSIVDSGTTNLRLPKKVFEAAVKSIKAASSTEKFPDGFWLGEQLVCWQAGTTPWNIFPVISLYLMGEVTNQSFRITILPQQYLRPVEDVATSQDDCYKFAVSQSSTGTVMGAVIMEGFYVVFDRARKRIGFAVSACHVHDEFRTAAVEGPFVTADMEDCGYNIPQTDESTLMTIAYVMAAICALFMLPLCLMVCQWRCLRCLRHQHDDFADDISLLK
In general terms: In an ELISA, binding on a coated surface is turned into a signal by an enzyme label.

Series [5] shares this target. Briefly: Inhibition of BACE1 in mouse Neuro2a cells expressing APP Swedish mutant assessed as inhibition of amyloid beta (1 to 40) production at 10 uM after 24 hrs by sandwich ELISA relative to control. Type of series: cell-based. The method in brief: as §2

pIC50: −log10 of the molar value.

For `CC(C)C[C@H](NC(=O)[C@H](CC(N)=O)NC(=O)[C@@H](NC(=O)[C@@H](N)CCC(=O)O)C(C)C)[C@@H](O)CC(C)C(=O)N[C@@H](C)C(=O)N[C@@H](CCC(=O)O)C(=O)N[C@@H](Cc1ccccc1)C(=O)O` (single isomer, unassigned), in series [1], the viability at 24 h, 5 µM is < 70%. In series [2], the viability at 24 h, 10 µM is < 70%.

In the case of `O=C(Nc1cc(Br)ccc1N1CCN(CCCN2C(=O)c3ccccc3C2=O)CC1)c1cc2ccccc2o/c1=N\c1ccccc1`, the pIC50 in series [3] is 6.49. Moreover, the inhibition in series [4] is 44.3%. In addition, in series [1], the viability at 24 h, 5 µM is 101%.

Turning to `O=C(Nc1cc(Br)ccc1N1CCN(C(=O)c2ccco2)CC1)c1cc2ccccc2o/c1=N\c1ccccc1`, the pIC50 in series [3] was 6.13. For the same compound, the inhibition is 53.1% in series [4] and 65.8% in series [5]. In addition, in series [1], the viability at 24 h, 5 µM was found to be 93%. In addition, in series [2], the viability at 24 h, 10 µM was 95.4%.

In the case of `COc1ccc(C(=O)N2CCN(c3ccc(Br)cc3NC(=O)c3cc4ccccc4o/c3=N\c3ccccc3)CC2)cc1`, the pIC50 in series [3] was < 5.00.

As for `N#CCCCN1CCN(c2ccc(Br)cc2NC(=O)c2cc3ccccc3o/c2=N\c2ccccc2)CC1`, the pIC50 in series [3] is < 5.00.

With `CC(C)(C)OC(=O)N1CCN(c2ccc(Br)cc2NC(=O)c2cc3ccccc3o/c2=N\c2ccccc2)CC1`, the pIC50 in series [3] was 5.01.

Regarding `O=C(Nc1cc(Br)ccc1N1CCN(C(=O)c2cccc([N+](=O)[O-])c2)CC1)c1cc2ccccc2o/c1=N\c1ccccc1`, the pIC50 in series [3] is 4.58.

`O=C(Nc1cc(Br)ccc1N1CCN(C(=O)c2cccc(Cl)c2)CC1)c1cc2ccccc2o/c1=N\c1ccccc1`: in series [3], the pIC50 is < 5.00.

For `COc1cccc2cc(C(=O)Nc3cc(Br)ccc3N3CCN(Cc4ccccc4)CC3)/c(=N/c3ccccc3)oc12`, in series [3], the pIC50 is < 5.00.

Turning to `CC(C)(C)OC(=O)N1CCN(c2ccc(Br)cc2NC(=O)c2cc3ccccc3oc2=N)CC1`, the pIC50 in series [3] was < 5.00.

In series [3], `O=C(Nc1cc(Br)ccc1N1CCN(CCN2C(=O)c3ccccc3C2=O)CC1)c1cc2ccccc2o/c1=N\c1ccccc1` gave a pIC50 of 7.01. Moreover, the inhibition in series [4] is 13.6%; in series [5] it was 39.4%. Moreover, the viability at 24 h, 5 µM in series [1] came out at 108%. Besides, the viability at 24 h, 10 µM in series [2] is 96.5%.

`N#Cc1cccc(CN2CCN(c3ccc(Br)cc3NC(=O)c3cc4ccccc4o/c3=N\c3ccccc3)CC2)c1` had a pIC50 in series [3] of 6.92. Besides, the viability at 24 h, 5 µM in series [1] was determined as 91.2%. For the same compound, in series [2], the viability at 24 h, 10 µM came to 88.7%. Besides, the inhibition in series [5] amounted to 51.8%.

The compound `COc1ccccc1C(=O)N1CCN(c2ccc(Br)cc2NC(=O)c2cc3ccccc3o/c2=N\c2ccccc2)CC1` had a pIC50 in series [3] of 4.59.

`COc1ccc(CN2CCN(c3ccc(Br)cc3NC(=O)c3cc4ccccc4o/c3=N\c3ccccc3)CC2)cc1` had a pIC50 in series [3] of 6.24. Also, the viability at 24 h, 5 µM in series [1] came out at 101%. The viability at 24 h, 10 µM in series [2] was found to be 98.3%. The inhibition in series [5] is 22.9%.

Consider `O=C(Nc1cc(Br)ccc1N1CCN(C(=O)c2cccs2)CC1)c1cc2ccccc2o/c1=N\c1ccccc1`, for which the pIC50 in series [3] was 5.45.

`O=C(Nc1cc(Br)ccc1N1CCN(Cc2ccccc2)CC1)c1cc2ccccc2o/c1=N\c1ccccc1` showed a pIC50 in series [3] of 6.30. For the same compound, the inhibition in series [4] came out at 60.9%; in series [5], 64.7%. Also, in series [1], the viability at 24 h, 5 µM amounted to 102%. Further, in series [2], the viability at 24 h, 10 µM is 95%.

The compound `O=C(Nc1cc(Br)ccc1N1CCN(CCO)CC1)c1cc2ccccc2o/c1=N\c1ccccc1` gave a pIC50 in series [3] of 6.07. The inhibition in series [4] was found to be 41.3%; in series [5], 48.2%. Also, the viability at 24 h, 5 µM in series [1] was determined as 105%. Moreover, the viability at 24 h, 10 µM in series [2] was found to be 101%.

In the case of `O=C(Nc1cc(Br)ccc1N1CCN(CCc2cc3ccccc3[nH]2)CC1)c1cc2ccccc2o/c1=N\c1ccccc1`, the pIC50 in series [3] is 6.03. Besides, the inhibition was 37.8% in series [4] and 57.6% in series [5]. The viability at 24 h, 5 µM in series [1] was 105%. Also, in series [2], the viability at 24 h, 10 µM stood at 111%.

Turning to `COc1cccc2cc(C(=O)Nc3cc(Br)ccc3N3CCN(Cc4ccccc4)CC3)c(=N)oc12`, in series [3], the pIC50 was < 5.00.

Regarding `O=C(Nc1cc(Br)ccc1N1CCN(CCCCN2C(=O)c3ccccc3C2=O)CC1)c1cc2ccccc2o/c1=N\c1ccccc1`, the pIC50 in series [3] is 6.07.

In turn, `N=c1oc2ccccc2cc1C(=O)Nc1cc(Br)ccc1N1CCN(Cc2ccccc2)CC1` showed a pIC50 in series [3] of 5.92. Also, the inhibition was 26.4% in series [4] and 58.3% in series [5]. Besides, the viability at 24 h, 5 µM in series [1] stood at 99.7%. In series [2], the viability at 24 h, 10 µM was found to be 98.9%.

For the compound `O=C(Nc1cc(Br)ccc1N1CCNCC1)c1cc2ccccc2o/c1=N\c1ccccc1`, the pIC50 in series [3] is 5.03.

The term pIC50 denotes the IC50 on a negative log10 scale, so that one unit is a factor of ten. The low end stands for a high IC50, the high end for a low IC50. In general, inhibition refers to the percentage by which the read-out fell short of the control.
